Assay type in all cases: functional
The subject of one experiment is Candida albicans. The experiment in a line: Antifungal activity against Candida albicans KCCM 50235 after 1 day. The settings on record: KCCM 50235, 24 h. Summed up: (§1)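 MIC found by twofold broth dilution in modified Sabouraud dextrose broth. Approximately 1 × 10⁵ cells/mL inoculated. Final agent concentrations ranged from 0.2 to 50.0, compared against fluconazole and 5-fluorocytosine. Read after 1 day at 37 °C.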

Another experiment concerns Candida tropicalis. The experiment in a line: Antifungal activity against Candida tropicalis KCCM 50662 after 1 day. The settings on record: KCCM 50662, 24 h. The essentials:
as §1

For another experiment, the system named is Pichia kudriavzevii. The experiment in a line: Antifungal activity against Candida krusei KCCM 11655 after 1 day. To be noted: KCCM 11655, 24 h. Summed up:
as §1

The subject of another experiment is Aspergillus flavus. The experiment in a line: Antifungal activity against Aspergillus flavus KCCM 11899 after 2 days. To be noted: KCCM 11899, 48 h. Summed up:
(§2)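 Twofold broth dilution in modified Sabouraud dextrose broth. Inoculum about 1 × 10⁵ cells/mL. Agents tested at final concentrations of 0.2 to 50.0, with fluconazole and 5-fluorocytosine as standards.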

A further experiment concerns Cryptococcus neoformans. The experiment in a line: Antifungal activity against Cryptococcus neoformans KCCM 50564 after 1 day. To be noted: KCCM 50564, 24 h. Summed up:
as §1

The test system of a further experiment is Aspergillus niger. The experiment in a line: Antifungal activity against Aspergillus niger KCTC 1231 after 2 days. The settings on record: KCTC 1231, 48 h. The essentials:
as §2

The record followed here is ChEMBL document CHEMBL1268841, “Synthesis and antifungal activity of benzofuran-5-ols” (2010).

Converted amounts (≈) assume the structure as drawn. Bounds are passed on as bounds.

Take `Cc1cc2oc(N)c(C#N)c2cc1O`: the MIC is 50 µg/mL (≈ 266 µM) with Candida albicans; greater than 50 µg/mL against Candida tropicalis; 0.8 µg/mL (≈ 4.25 µM) in the experiment on Pichia kudriavzevii; 12.5 µg/mL (≈ 66.4 µM) with Aspergillus flavus; 3.2 µg/mL (≈ 17 µM) in the experiment with Cryptococcus neoformans; greater than 50 µg/mL in the experiment with Aspergillus niger.
In the case of `COC(=O)C(C#N)C1=C(Cl)C(=O)C(C)=C(C)C1=O` (stereo not drawn), the MIC against Candida albicans is 50 µg/mL (≈ 187 µM); with Candida tropicalis, 50 µg/mL (≈ 187 µM); in the experiment with Pichia kudriavzevii, 25 µg/mL (≈ 93.4 µM); in the experiment with Aspergillus flavus it was 12.5 µg/mL (≈ 46.7 µM); against Cryptococcus neoformans, 6.3 µg/mL (≈ 23.5 µM); against Aspergillus niger, 25 µg/mL (≈ 93.4 µM).
Regarding `CCOC(=O)c1c(N)oc2ccc(O)cc12`, the minimum inhibitory concentration (MIC) against Candida albicans turned out to be 1.6 µg/mL (≈ 7.23 µM); against Candida tropicalis it was 3.2 µg/mL (≈ 14.5 µM); in the experiment on Pichia kudriavzevii, 12.5 µg/mL (≈ 56.5 µM); against Aspergillus flavus, 6.3 µg/mL (≈ 28.5 µM); in the experiment with Cryptococcus neoformans it was 12.5 µg/mL (≈ 56.5 µM); in the experiment on Aspergillus niger it was 3.2 µg/mL (≈ 14.5 µM).
For `COC(=O)c1c(N)oc2c(C)c(C)c(O)cc12`, the MIC was determined as 50 µg/mL (≈ 213 µM) against Candida albicans; 50 µg/mL (≈ 213 µM) against Candida tropicalis; 25 µg/mL (≈ 106 µM) with Pichia kudriavzevii; 25 µg/mL (≈ 106 µM) in the experiment with Aspergillus flavus; 25 µg/mL (≈ 106 µM) in the experiment on Cryptococcus neoformans; 6.3 µg/mL (≈ 26.8 µM) in the experiment on Aspergillus niger.
For `COC(=O)c1c(N)oc2c(C)c(C)c(O)c(Sc3cccc(F)c3)c12`, the MIC is greater than 50 µg/mL against Candida albicans; 50 µg/mL (≈ 138 µM) with Candida tropicalis; 25 µg/mL (≈ 69.2 µM) against Pichia kudriavzevii; 3.2 µg/mL (≈ 8.85 µM) in the experiment with Aspergillus flavus; 6.3 µg/mL (≈ 17.4 µM) in the experiment on Cryptococcus neoformans; 1.6 µg/mL (≈ 4.43 µM) against Aspergillus niger.
In the case of `N#Cc1c(N)oc2ccc(O)cc12`, the minimum inhibitory concentration (MIC) is 12.5 µg/mL (≈ 71.8 µM) against Candida albicans; 6.3 µg/mL (≈ 36.2 µM) against Candida tropicalis; 25 µg/mL (≈ 144 µM) against Pichia kudriavzevii; 12.5 µg/mL (≈ 71.8 µM) with Aspergillus flavus; 12.5 µg/mL (≈ 71.8 µM) in the experiment on Cryptococcus neoformans; 6.3 µg/mL (≈ 36.2 µM) in the experiment with Aspergillus niger.
Regarding `COC(=O)c1c(N)oc2ccc(O)cc12`, the MIC against Candida albicans stood at 1.6 µg/mL (≈ 7.72 µM); in the experiment on Candida tropicalis, 3.2 µg/mL (≈ 15.4 µM); in the experiment with Pichia kudriavzevii, 6.3 µg/mL (≈ 30.4 µM); against Aspergillus flavus, 12.5 µg/mL (≈ 60.3 µM); in the experiment with Cryptococcus neoformans it was 12.5 µg/mL (≈ 60.3 µM); against Aspergillus niger, 3.2 µg/mL (≈ 15.4 µM).
Regarding `COC(=O)c1c(N)oc2c(C)c(C)c(O)c(Sc3ccc(C)c(C)c3)c12`, the MIC was 25 µg/mL (≈ 67.3 µM) in the experiment with Candida albicans; 25 µg/mL (≈ 67.3 µM) against Candida tropicalis; 3.2 µg/mL (≈ 8.61 µM) in the experiment with Pichia kudriavzevii; 3.2 µg/mL (≈ 8.61 µM) in the experiment on Aspergillus flavus; 1.6 µg/mL (≈ 4.31 µM) in the experiment on Cryptococcus neoformans; 12.5 µg/mL (≈ 33.7 µM) in the experiment on Aspergillus niger.
Consider `Nc1nc(=O)[nH]cc1F` [FLUCYTOSINE], for which the minimum inhibitory concentration (MIC) against Candida albicans was 6.3 µg/mL (≈ 48.8 µM); with Candida tropicalis, 6.3 µg/mL (≈ 48.8 µM); against Pichia kudriavzevii, 12.5 µg/mL (≈ 96.8 µM); in the experiment on Aspergillus flavus, 6.3 µg/mL (≈ 48.8 µM); against Cryptococcus neoformans it was 12.5 µg/mL (≈ 96.8 µM); in the experiment on Aspergillus niger, 12.5 µg/mL (≈ 96.8 µM).
`COC(=O)c1c(N)oc2c(C)c(C)c(O)c(Sc3cccc(C)c3)c12`: the MIC with Candida albicans was greater than 50 µg/mL; against Candida tropicalis, greater than 50 µg/mL; in the experiment on Pichia kudriavzevii it was greater than 50 µg/mL; against Aspergillus flavus, greater than 50 µg/mL; in the experiment on Cryptococcus neoformans it was 1.6 µg/mL (≈ 4.48 µM); against Aspergillus niger it was greater than 50 µg/mL.
Turning to `CCOC(=O)c1c(N)oc2c(C)cc(O)c(C)c12`, the minimal inhibitory concentration (MIC) with Candida albicans was found to be 6.3 µg/mL (≈ 25.3 µM); in the experiment on Candida tropicalis it was 6.3 µg/mL (≈ 25.3 µM); in the experiment with Pichia kudriavzevii, 3.2 µg/mL (≈ 12.8 µM); against Aspergillus flavus, 12.5 µg/mL (≈ 50.1 µM); against Cryptococcus neoformans, 12.5 µg/mL (≈ 50.1 µM); against Aspergillus niger, 12.5 µg/mL (≈ 50.1 µM).
Consider `CCOC(=O)c1c(N)oc2cc(Cl)c(O)cc12`, for which the MIC was 12.5 µg/mL (≈ 48.9 µM) in the experiment with Candida albicans; 12.5 µg/mL (≈ 48.9 µM) with Candida tropicalis; 25 µg/mL (≈ 97.8 µM) against Pichia kudriavzevii; 12.5 µg/mL (≈ 48.9 µM) against Aspergillus flavus; 50 µg/mL (≈ 196 µM) in the experiment with Cryptococcus neoformans; 25 µg/mL (≈ 97.8 µM) in the experiment with Aspergillus niger.
With `COC(=O)c1c(N)oc2cc(C)c(O)cc12`, the MIC against Candida albicans was 25 µg/mL (≈ 113 µM); against Candida tropicalis, 25 µg/mL (≈ 113 µM); with Pichia kudriavzevii it was 3.2 µg/mL (≈ 14.5 µM); against Aspergillus flavus, 25 µg/mL (≈ 113 µM); against Cryptococcus neoformans, 12.5 µg/mL (≈ 56.5 µM); with Aspergillus niger, 12.5 µg/mL (≈ 56.5 µM).
With `COC(=O)c1c(N)oc2cc(Cl)c(O)cc12`, the MIC in the experiment on Candida albicans stood at 25 µg/mL (≈ 103 µM); in the experiment on Candida tropicalis, 12.5 µg/mL (≈ 51.7 µM); against Pichia kudriavzevii it was 25 µg/mL (≈ 103 µM); against Aspergillus flavus it was 6.3 µg/mL (≈ 26.1 µM); against Cryptococcus neoformans, 12.5 µg/mL (≈ 51.7 µM); in the experiment with Aspergillus niger, 6.3 µg/mL (≈ 26.1 µM).
As for `COC(=O)c1c(N)oc2c(C)c(C)c(O)c(Sc3ccc(C)cc3)c12`, the MIC in the experiment on Candida albicans came out at 25 µg/mL (≈ 69.9 µM); in the experiment with Candida tropicalis, 25 µg/mL (≈ 69.9 µM); against Pichia kudriavzevii it was 3.2 µg/mL (≈ 8.95 µM); with Aspergillus flavus it was 25 µg/mL (≈ 69.9 µM); with Cryptococcus neoformans it was 6.3 µg/mL (≈ 17.6 µM); in the experiment on Aspergillus niger, 25 µg/mL (≈ 69.9 µM).
Regarding `OC(Cn1cncn1)(Cn1cncn1)c1ccc(F)cc1F` [FLUCONAZOLE], the MIC amounted to 50 µg/mL (≈ 163 µM) with Candida albicans; 6.3 µg/mL (≈ 20.6 µM) against Candida tropicalis; 12.5 µg/mL (≈ 40.8 µM) in the experiment on Pichia kudriavzevii; 25 µg/mL (≈ 81.6 µM) against Aspergillus flavus; 6.3 µg/mL (≈ 20.6 µM) against Cryptococcus neoformans; 12.5 µg/mL (≈ 40.8 µM) against Aspergillus niger.
For `Cc1c(O)ccc(O)c1C`, the MIC against Candida albicans was 50 µg/mL (≈ 362 µM); against Candida tropicalis it was greater than 50 µg/mL; in the experiment on Pichia kudriavzevii, 25 µg/mL (≈ 181 µM); with Aspergillus flavus it was 12.5 µg/mL (≈ 90.5 µM); against Cryptococcus neoformans, 12.5 µg/mL (≈ 90.5 µM); with Aspergillus niger it was 50 µg/mL (≈ 362 µM).
In the case of `COC(=O)c1c(N)oc2c(C)c(C)c(O)c(Sc3ccccc3)c12`, the MIC with Candida albicans turned out to be 25 µg/mL (≈ 72.8 µM); with Candida tropicalis, 25 µg/mL (≈ 72.8 µM); in the experiment on Pichia kudriavzevii, 6.3 µg/mL (≈ 18.3 µM); against Aspergillus flavus, 25 µg/mL (≈ 72.8 µM); with Cryptococcus neoformans, 1.6 µg/mL (≈ 4.66 µM); with Aspergillus niger, 12.5 µg/mL (≈ 36.4 µM).
